Measurements from different studies.
Compare with care: the assays were run in different laboratories.
Action: inhibitor
rep papain-like protease: Replicase polyprotein 1ab, papain-like protease (rep, Severe acute respiratory syndrome coronavirus 2, UniProt P0DTD1)
rep methyltransferase: Replicase polyprotein 1ab, methyltransferase (rep, Severe acute respiratory syndrome coronavirus 2, UniProt P0DTD1)
rep main protease: Replicase polyprotein 1ab, main protease (rep, Severe acute respiratory syndrome coronavirus 2, UniProt P0DTD1)

`N#Cc1c(N)[nH]c2cc(/C=C/c3cccc(F)c3)ccc12` gave an IC50 of over 100 µM (rep papain-like protease; enzyme activity, fluorescence).
The IC50 of `O=c1nc(Nc2cccc(Cl)c2)cn[nH]1` is reported as 87.8 µM (rep methyltransferase; enzyme activity).
With `Cc1c(O)cccc1C(=O)N[C@@H](CSc1ccccc1)[C@H](O)CN1C[C@H]2CCCC[C@H]2C[C@H]1C(=O)NC(C)(C)C` the IC50 was over 10 µM (rep main protease; enzyme activity in cells).
`O=c1oc2c(cc1O)oc(=O)c1cc(O)c(O)c(O)c12` gave an IC50 of 24.1 µM (rep methyltransferase; enzyme activity).
With `Cc1cccc(C)c1OCC(=O)N[C@@H](Cc1ccccc1)[C@@H](O)C[C@H](Cc1ccccc1)NC(=O)[C@H](C(C)C)N1CCCNC1=O` the IC50 was over 240 µM (rep main protease; enzyme activity, luciferase).
`O=C(O)c1nnn(-c2nccs2)c1-c1ccc2c(c1)OCO2` gave an IC50 of 55.8 µM (rep methyltransferase; enzyme activity).
The IC50 of `c1cnc(SCc2cccnc2)nc1` is reported as 0.15 µM (rep main protease; enzyme activity).
With `NC(=O)CI` the IC50 was 22.4 µM (rep methyltransferase; enzyme activity).
`N=C(N)NN=C1C=CC(=NNC(N)=S)C=C1` gave an IC50 of 9.3 µM (rep main protease; enzyme activity).
For `COCCn1c2c([n+](Cc3cnccn3)c1C)C(=O)c1ccccc1C2=O`, the IC50 was 20.2 µM (rep papain-like protease; enzyme activity, FRET; pH 7.5).
For `COc1ccc(-c2nc(NC(=O)c3ccc(C)c(F)c3)n[nH]2)cc1OC`, the IC50 was 0.47 µM (rep main protease; enzyme activity).
The IC50 of `CC(C)C[C@H](NC(=O)OCc1ccccc1)C(=O)N(C)N(C#N)CCC(N)=O` is reported as 1.45 µM (rep main protease; enzyme activity).
For `NC(Cc1cc(O)c(O)cc1O)C(=O)O` (racemic), the IC50 was over 20 µM (rep main protease; enzyme activity).
`Cc1ccc2nc(-c3ccc(-c4ccccc4C(=O)O)o3)cc(C(=O)O)c2c1` has an IC50 of 56.4 µM (rep methyltransferase; enzyme activity).
`CO/N=C(\C(=O)N[C@@H]1C(=O)N2C(C(=O)O)=C(CSC(=O)c3ccco3)CS[C@H]12)c1csc(N)n1` has an IC50 of over 20 µM (rep main protease; enzyme activity).
The IC50 of `NCCOc1cc(C(=O)Nc2cc(OCCN)c3ccccc3n2)nc(C(=O)Nc2cc(OCCN)c3ccccc3n2)c1` is reported as 3.19 µM (rep methyltransferase; enzyme activity).
The IC50 of `COc1cc(-c2ccc(/N=N/c3ccc4c(S(=O)(=O)O)cc(S(=O)(=O)O)c(N)c4c3O)c(OC)c2)ccc1/N=N/c1ccc2c(S(=O)(=O)O)cc(S(=O)(=O)O)c(N)c2c1O` is reported as 9.82 µM (rep main protease; enzyme activity).
With `Cc1ccc(C(=O)Nc2ccc(S(=O)(=O)O)c3cc(S(=O)(=O)O)cc(S(=O)(=O)O)c23)cc1NC(=O)c1cccc(NC(=O)Nc2cccc(C(=O)Nc3cc(C(=O)Nc4ccc(S(=O)(=O)O)c5cc(S(=O)(=O)O)cc(S(=O)(=O)O)c45)ccc3C)c2)c1` the IC50 was 105 µM (rep methyltransferase; enzyme activity).
The IC50 of `S=C=NCc1ccccc1` is reported as over 20 µM (rep main protease; enzyme activity).
`CCCCCCCCOc1ccccc1C(=O)Nc1ccc(C(=O)OCC[N+](C)(CC)CC)cc1` gave an IC50 of 39.3 µM (rep methyltransferase; enzyme activity).
For `COc1ccc2[nH]c([S+]([O-])Cc3ncc(C)c(OC)c3C)nc2c1` (stereo not drawn), the IC50 was over 20 µM (rep main protease; enzyme activity).
For `c1ccc([Se][Se]c2ccccc2)cc1`, the IC50 was 1.33 µM (rep main protease; enzyme activity, FRET).
The IC50 of `N[C@@H](Cc1ccc(O)c(O)c1)C(=O)O` is reported as 5.6 µM (rep main protease; enzyme activity).
With `Cc1ccc2[nH]ncc2c1C(=O)NC[C@H]1Cc2ccccc2CN1C(=O)C[C@H](C)c1ccco1` the IC50 was 56.9 µM (rep main protease; enzyme activity).
